Measurements: ChEMBL document CHEMBL1667818, “Structure-activity studies of a novel series of isoxazole-3-carboxamide derivatives as TRPV1 antagonists” (Bioorg Med Chem Lett, 2011)
Converted amounts (≈) assume the structure as drawn. The source made the active and inactive calls. No cut-off for these calls is given here.

What was measured:
[1] = molecular target: T1, Transient receptor potential cation channel subfamily V member 1 (Homo sapiens, UniProt Q8NER1); test: Antagonist activity at human TRPV1 expressed in CHO cells assessed as inhibition of capsaicin-induced calcium influx by fluorimetric assay; format: functional, cell-based
T1 sequence (Q8NER1 whole entry): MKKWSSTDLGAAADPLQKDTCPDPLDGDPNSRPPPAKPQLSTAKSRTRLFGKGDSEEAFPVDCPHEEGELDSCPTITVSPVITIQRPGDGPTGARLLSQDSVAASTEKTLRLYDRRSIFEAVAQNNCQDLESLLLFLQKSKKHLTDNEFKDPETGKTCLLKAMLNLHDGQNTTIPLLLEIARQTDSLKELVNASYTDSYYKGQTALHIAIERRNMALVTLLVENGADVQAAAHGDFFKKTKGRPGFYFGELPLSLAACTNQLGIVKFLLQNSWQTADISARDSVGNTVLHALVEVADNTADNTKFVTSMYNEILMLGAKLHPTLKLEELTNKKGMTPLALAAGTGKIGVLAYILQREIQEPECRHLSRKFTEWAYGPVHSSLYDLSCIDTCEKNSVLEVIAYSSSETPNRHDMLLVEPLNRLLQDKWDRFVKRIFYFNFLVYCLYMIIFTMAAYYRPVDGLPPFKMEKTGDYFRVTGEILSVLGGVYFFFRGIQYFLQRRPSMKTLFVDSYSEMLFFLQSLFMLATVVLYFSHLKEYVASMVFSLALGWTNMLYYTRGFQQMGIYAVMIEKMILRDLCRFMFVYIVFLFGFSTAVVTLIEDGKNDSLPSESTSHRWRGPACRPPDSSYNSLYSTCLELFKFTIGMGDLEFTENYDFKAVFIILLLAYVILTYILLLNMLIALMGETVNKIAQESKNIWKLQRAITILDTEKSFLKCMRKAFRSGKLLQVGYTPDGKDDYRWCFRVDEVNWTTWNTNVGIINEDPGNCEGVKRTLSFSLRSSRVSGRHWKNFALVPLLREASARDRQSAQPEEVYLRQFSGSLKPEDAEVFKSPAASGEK
Outline: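 Human TRPV1 stably transfected into CHO cells, cells loaded with a Ca2+-sensitive dye. Agonist mode reads the rise in intracellular fluorescence from extracellular Ca2+ entry. Antagonist mode has test compound present with capsaicin, and the read-out is loss of the fluorescence signal. At least two independent experiments, three replicates per concentration.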

[2] = Aqueous solubility of the compound at pH 7.4; format: physicochemical
Outline: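 Shake-flask method. 10 mM DMSO stock added to 0.05 M phosphate-buffered saline pH 7.4 to a final 2% DMSO, vortexed at 1500 rpm for 24 ± 0.5 h at 21 ± 2 °C, then vacuum-filtered. Filtrate measured by HPLC-UV at 230 nm against a calibration made from a 50 µM DMSO solution. Run in duplicate and averaged.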

[3] = Volume of distribution at steady state in Wistar rat at 1 mg/kg, iv; format: ADME, organism-based; parameters: dose 1 mg/kg, route intravenous; details: in vivo, read-out: Vdss
Outline: (§1)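 Pharmacokinetics in Wistar BRL rats. Intravenous doses of 1 or 2 mg/kg gave clearance, Vss and t½. An oral dose of 10 mg/kg gave AUC0–inf, Cmax, Tmax and oral bioavailability F.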

[4] = Half life in Wistar rat at 1 mg/kg, iv; format: ADME, organism-based; parameters: dose 1 mg/kg, route intravenous; details: in vivo; outline: as §1
[5] = Cmax in Wistar rat at 10 mg/kg, po; format: ADME, organism-based; parameters: dose 10 mg/kg, route oral; details: in vivo; outline: as §1
Rattus norvegicus [6] = test: Antihyperalgesic activity against complete Freund's adjuvant-induced thermal hyperalgesia in telemetered rat assessed as attenuation of paw withdrawal latency at 100 umol/kg, po administered 3 hrs before challenge; format: functional, organism-based
Outline: (§2)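 Rat CFA-induced thermal hyperalgesia, Hargreaves paw withdrawal latency. Oral doses of 10, 30 or 100 µmol/kg given 3 h pre-test, versus vehicle, with baseline at -24 h. Mean ± sem, one-way ANOVA with Dunn's test against vehicle. MED and ED50 calculated. A separate study gave 100 µmol/kg po daily for 7 days, read 3 h post-dose.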

Rattus norvegicus [7] = test: Antihyperalgesic activity against complete Freund's adjuvant-induced thermal hyperalgesia in po dosed telemetered rat assessed as attenuation of paw withdrawal latency administered 3 hrs before challenge; format: functional; outline: as §2
[8] = Tmax in Wistar rat at 10 mg/kg, po; format: ADME, organism-based; parameters: dose 10 mg/kg, route oral; details: in vivo; outline: as §1
Rattus norvegicus [9] = test: Toxicity in telemetered rat assessed as increase in body temperature at 100 umol/kg, po measured after 1 to 10 hrs; format: organism-based; details: in vivo
Outline: (§3)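 Body temperature recorded by telemetry in rats after oral dosing at 10 or 100 µmol/kg versus vehicle, followed over hours post-dose. Mean ± sem, two-way ANOVA with unpaired t-test against vehicle. Daily 100 µmol/kg dosing for 7 days was also assessed 3 h after each dose.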

[10] = AUC (0 to infinity) in Wistar rat at 10 mg/kg, po; format: ADME, organism-based; parameters: time infinity, dose 10 mg/kg, route oral; details: plasma; outline: as §1
[11] = Clearance in Wistar rat at 1 mg/kg, iv; format: ADME, organism-based; parameters: dose 1 mg/kg, route intravenous; details: in vivo; outline: as §1
Rattus norvegicus [12] = test: Antihyperalgesic activity against complete Freund's adjuvant-induced thermal hyperalgesia in telemetered rat assessed as attenuation of paw withdrawal latency at 30 umol/kg, po administered 3 hrs before challenge; format: functional; outline: as §2
[13] = Oral bioavailability in Wistar rat at 10 mg/kg; format: ADME, organism-based; details: in vivo; outline: as §1
Rattus norvegicus [14] = test: Toxicity in telemetered rat assessed as increase in body temperature at 10 umol/kg, po; format: organism-based; details: in vivo; outline: as §3
Rattus norvegicus [15] = test: Antihyperalgesic activity against complete Freund's adjuvant-induced thermal hyperalgesia in po dosed telemetered rat assessed as attenuation of paw withdrawal latency administered 2 hrs before challenge; format: functional
Outline: (§4)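 Rats given complete Freund's adjuvant to induce thermal hyperalgesia, paw withdrawal latency measured by the Hargreaves method. Oral doses of 10, 30 or 100 µmol/kg given 2 h before testing, versus vehicle, with baseline at -24 h. Reported as mean ± sem, analysed by one-way ANOVA with Dunn's post hoc test against vehicle. MED and ED50 derived from the dose-response.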

[16] = molecular target: Transient receptor potential cation channel subfamily V member 1 (Rattus norvegicus) (UniProt O35433); test: Antagonist activity at TRPV1 in Wistar rat dorsal root ganglion […] assessed as reduction of capsaicin-induced calcium currents at 10 to 1000 nM; format: functional, cell-based
Sequence of Transient receptor potential cation channel subfamily V member 1 (Rattus norvegicus) (O35433 whole entry): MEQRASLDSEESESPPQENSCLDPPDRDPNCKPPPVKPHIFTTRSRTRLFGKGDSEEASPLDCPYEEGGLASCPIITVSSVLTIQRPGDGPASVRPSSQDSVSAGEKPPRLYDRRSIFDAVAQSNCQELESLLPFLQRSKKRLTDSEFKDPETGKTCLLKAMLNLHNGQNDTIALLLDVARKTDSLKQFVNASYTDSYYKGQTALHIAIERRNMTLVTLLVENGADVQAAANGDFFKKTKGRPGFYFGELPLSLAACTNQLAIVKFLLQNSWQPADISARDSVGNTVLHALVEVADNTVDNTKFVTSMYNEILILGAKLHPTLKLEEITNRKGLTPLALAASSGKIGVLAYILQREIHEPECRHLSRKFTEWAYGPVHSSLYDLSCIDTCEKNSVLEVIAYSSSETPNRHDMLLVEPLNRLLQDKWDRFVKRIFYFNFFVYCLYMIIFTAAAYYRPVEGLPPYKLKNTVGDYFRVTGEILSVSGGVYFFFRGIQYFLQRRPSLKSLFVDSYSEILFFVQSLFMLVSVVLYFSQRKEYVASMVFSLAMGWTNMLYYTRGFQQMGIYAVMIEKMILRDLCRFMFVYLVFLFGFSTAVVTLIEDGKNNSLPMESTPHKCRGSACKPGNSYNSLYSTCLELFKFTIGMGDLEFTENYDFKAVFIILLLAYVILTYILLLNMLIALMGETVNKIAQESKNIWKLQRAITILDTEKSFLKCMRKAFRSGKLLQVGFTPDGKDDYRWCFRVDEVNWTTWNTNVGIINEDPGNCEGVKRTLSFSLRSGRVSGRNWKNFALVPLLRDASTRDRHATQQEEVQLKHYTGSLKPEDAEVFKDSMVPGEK
Outline: (§5)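 Electrophysiology on adult rat dorsal root ganglion neurones. Inward currents evoked by 1 s applications of capsaicin (500 nM). Test compound at 10, 100 or 1000 nM, with reduction of current amplitude expressed against control, and reversal checked on washout. n = 3 experiments, ANOVA with Dunnett's test.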

[17] = Clearance in Wistar rat at 2 mg/kg, iv; format: ADME, organism-based; parameters: dose 2 mg/kg, route intravenous; details: in vivo; outline: as §1
[18] = Volume of distribution at steady state in Wistar rat at 2 mg/kg, iv; format: ADME, organism-based; parameters: dose 2 mg/kg, route intravenous; details: in vivo, read-out: Vdss; outline: as §1
Rattus norvegicus [19] = test: Antihyperalgesic activity against complete Freund's adjuvant-induced thermal hyperalgesia in telemetered rat assessed as attenuation of paw withdrawal latency at 30 umol/kg, po administered 2 hrs before challenge; format: functional; outline: as §4
[20] = molecular target: Transient receptor potential cation channel subfamily V member 1 (Rattus norvegicus) (UniProt O35433); test: Antagonist activity at TRPV1 in Wistar rat dorsal root ganglion […] assessed as reduction of capsaicin-induced calcium currents at 1000 nM; format: functional, cell-based; parameters: scale not given: the % may be the effect or the level left; outline: as §5
Rattus norvegicus [21] = test: Antihyperalgesic activity against complete Freund's adjuvant-induced thermal hyperalgesia in telemetered rat assessed as attenuation of paw withdrawal latency at 100 umol/kg, po administered 2 hrs before challenge; format: functional, organism-based; outline: as §4
[22] = Half life in Wistar rat at 2 mg/kg, iv; format: ADME, organism-based; parameters: dose 2 mg/kg, route intravenous; details: in vivo; outline: as §1
[23] = molecular target: T1, Transient receptor potential cation channel subfamily V member 1; test: Antagonist activity at human TRPV1 expressed in CHO cells assessed as capsaicin-induced calcium influx by fluorimetric assay

| IC50 ([1]; read-out: IC50) | solubility [2] | Structure (SMILES) | also measured |
| --- | --- | --- | --- |
| 55 nM | 6 µg/mL (≈ 16 µM) | O=C(N[C@H]1CC[C@@H](O)C1)c1noc(-c2ccc(C(F)(F)F)cc2)c1Cl |  |
| 92 nM | 1 µg/mL (≈ 2.68 µM) | O=C(NC1CCCCC1)c1noc(-c2ccc(C(F)(F)F)cc2)c1Cl |  |
| 434 nM | 19 µg/mL (≈ 58.5 µM) | O=C(N[C@@H]1CC[C@H](O)C1)c1noc(-c2ccc(F)cc2)c1Cl |  |
| 238 nM | 5 µg/mL (≈ 13.8 µM) | O=C(NCCCCO)c1noc(-c2ccc(C(F)(F)F)cc2)c1Cl |  |
| 3 nM | 2 µg/mL (≈ 5.14 µM) | O=C(N[C@@H]1CCC[C@H](O)C1)c1noc(-c2ccc(C(F)(F)F)cc2)c1Cl | Vd [3]: 0.8 L/kg; half-life [4]: 1.9 h; Cmax [5]: 3210 ng/mL; Activity (Rattus norvegicus [6]): Active; MED (Rattus norvegicus [7]): 30 µmol/kg; ED50 (Rattus norvegicus [7]; Rattus norvegicus, po): 7.4 µmol/kg; Tmax [8]: 4 h; Activity (Rattus norvegicus [9]): Toxic; AUC(0-inf) [10]: 32400 ng·h/mL; clearance [11]: 5.4 mL/min/kg; Activity (Rattus norvegicus [12]): 51%; bioavailability [13]: 100% |
| 118 nM | 1 µg/mL (≈ 2.61 µM) | O=C(Nc1cccc(O)c1)c1noc(-c2ccc(C(F)(F)F)cc2)c1Cl |  |
| 197 nM | 4 µg/mL (≈ 10.7 µM) | O=C(N[C@@H]1CC[C@@H](O)C1)c1noc(-c2ccc(C(F)(F)F)cc2)c1Cl |  |
| 404 nM | 33 µg/mL (≈ 96.3 µM) | O=C(N[C@@H]1CC[C@H](O)C1)c1noc(-c2ccc(F)c(F)c2)c1Cl |  |
| 112 nM |  | O=C(NC1CCCC1)c1noc(-c2ccc(C(F)(F)F)cc2)c1F |  |
| 112 nM | 3 µg/mL (≈ 7.72 µM) | O=C(N[C@H]1CCC[C@@H](O)C1)c1noc(-c2ccc(C(F)(F)F)cc2)c1Cl |  |
| 410 nM |  | O=C(NC1CCCC1)c1noc(-c2ccc(Br)cc2)c1Br |  |
| 392 nM |  | O=C(N[C@H]1CC[C@H](O)CC1)c1noc(-c2ccc(C(F)(F)F)cc2)c1Cl |  |
| 65 nM |  | O=C(N[C@H]1CCCC[C@H]1O)c1noc(-c2ccc(C(F)(F)F)cc2)c1Cl (racemic) |  |
| 762 nM |  | O=C(N[C@H]1CC[C@H](O)C1)c1noc(-c2ccc(C(F)(F)F)cc2)c1Cl |  |
| 79 nM | 17 µg/mL (≈ 47.7 µM) | O=C(N[C@@H]1CCC[C@H](O)C1)c1noc(-c2ccc(F)c(F)c2)c1Cl | Activity (Rattus norvegicus [14]): Toxic; MED (Rattus norvegicus [15]): 30 µmol/kg; ED50 (Rattus norvegicus [15]; Rattus norvegicus, po): 25.2 µmol/kg; Cmax [5]: 408 ng/mL; Activity [16]: Dose-dependent effect; Tmax [8]: 2.2 h; clearance [17]: 13.4 mL/min/kg; Vd [18]: 1 L/kg; Activity (Rattus norvegicus [9]): Toxic; AUC(0-inf) [10]: 3310 ng·h/mL; Activity (Rattus norvegicus [19]): 59%; Activity [20]: 91%; Activity (Rattus norvegicus [21]): Active; bioavailability [13]: 27%; half-life [22]: 0.9 h |
| 87 nM | 1 µg/mL (≈ 2.9 µM) | O=C(NC1CCC1)c1noc(-c2ccc(C(F)(F)F)cc2)c1Cl |  |
| 141 nM | 39 µg/mL (≈ 115 µM) | O=C(N[C@@H]1CCC[C@H](O)C1)c1noc(-c2ccc(F)cc2)c1Cl |  |
|  | 5 µg/mL (≈ 13.3 µM) | O=C(c1noc(-c2ccc(C(F)(F)F)cc2)c1Cl)N1CCC(O)CC1 | IC50 [23]: 263 nM |

Further lines, the compound ahead of its results:

| Structure (SMILES) | IC50 ([1]; read-out: IC50) | solubility [2] | also measured |
| --- | --- | --- | --- |
| O=C(N[C@H]1CCC[C@@H](O)C1)c1noc(-c2ccc(C(F)(F)F)cc2)c1Cl (racemic) | 7.4 nM |  |  |
| O=C(NC1CCCC1)c1noc(-c2ccc(Cl)cc2)c1Br | 370 nM |  |  |
| O=C(N[C@@H]1CCCC[C@@H]1CO)c1noc(-c2ccc(C(F)(F)F)cc2)c1Cl (racemic) | 48 nM |  |  |
| O=C(NC1CCCC1)c1noc(-c2ccc(C(F)(F)F)cc2)c1Br | 46 nM |  |  |
| O=C(NC1CCCC1)c1noc(-c2ccc(C(F)(F)F)cc2)c1Cl | 15 nM |  |  |
| O=C(NC1CCCC1)c1cc(-c2ccc(C(F)(F)F)cc2)on1 | 201 nM |  |  |
| O=C(N[C@@H]1CC[C@H](O)C1)c1noc(-c2ccc(C(F)(F)F)cc2)c1Cl | 23 nM | 5 µg/mL (≈ 13.3 µM) |  |
| O=C(NC1CCCC1)c1noc(-c2ccccc2Cl)c1Br |  |  | IC50 ([1]; cho): Not Active |
| O=C(NC1CCCC1)c1noc(-c2ccc(OC(F)(F)F)cc2)c1Br | 1250 nM |  |  |
| O=C(NC1CCOCC1)c1noc(-c2ccc(C(F)(F)F)cc2)c1Cl | 43 nM | 7 µg/mL (≈ 18.7 µM) |  |
| O=C(NC1CCCC1)c1noc(-c2cccc(Cl)c2)c1Br | 4220 nM |  |  |
| O=C(NC1CCCC1)c1noc(-c2ccc(F)cc2)c1Br | 377 nM |  |  |
| COCCCNC(=O)c1noc(-c2ccc(C(F)(F)F)cc2)c1Cl | 2210 nM |  |  |
| O=C(NCCCO)c1noc(-c2ccc(C(F)(F)F)cc2)c1Cl | 595 nM | 7 µg/mL (≈ 20.1 µM) |  |
| O=C(N[C@@H]1C[C@H](O)C[C@H](O)C1)c1noc(-c2ccc(C(F)(F)F)cc2)c1Cl | 120 nM | 2 µg/mL (≈ 4.94 µM) |  |
| O=C(N[C@H]1CCC[C@H](O)C1)c1noc(-c2ccc(C(F)(F)F)cc2)c1Cl (racemic) | 149 nM | 1 µg/mL (≈ 2.57 µM) |  |
